# The list is not random: actives were taken first. Their share in the collection is about 0.7%.
# Rce1 inhib: inhibitors of yeast Ras-converting enzyme; yeast membranes, quenched prenylated peptide cleavage fluorescence; Q03530; calls only; hit rate 0.27% among 290,000;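 active means fall in fluorescence gain of 50% or more versus controls, with final raw signal at or below 3038400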;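 further: plate controls were neutral control wells for no effect and wells lacking membranes for full effect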
# Target sequence (Q03530 whole entry, looked up): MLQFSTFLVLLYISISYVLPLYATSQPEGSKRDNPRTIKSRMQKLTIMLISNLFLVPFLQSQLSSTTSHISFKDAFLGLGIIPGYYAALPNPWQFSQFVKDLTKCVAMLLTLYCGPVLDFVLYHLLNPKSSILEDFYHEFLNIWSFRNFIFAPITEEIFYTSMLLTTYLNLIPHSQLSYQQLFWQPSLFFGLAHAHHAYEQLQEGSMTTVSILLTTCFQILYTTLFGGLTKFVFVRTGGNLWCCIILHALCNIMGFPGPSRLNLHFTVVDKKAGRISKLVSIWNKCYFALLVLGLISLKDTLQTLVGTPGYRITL
# GSK3 alpha inh: inhibitors of human GSK-3 alpha kinase | P49840 | ADP-Glo luminescence, 60 min | inhibition, % at 10 µM | hit rate 0.1% among 320,000 | AID 2650;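 active means more than half of replicates show inhibition above 20%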;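 further: GST-tagged GSK-3 alpha with peptide substrate and 25 µM ATP; 0% = DMSO neutral wells and 100% = GW8510 positive control wells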
# Hep lipid drop: modulators of hepatic lipid droplet formation; hit rate 0.4% among 240,000; AML12 mouse hepatocytes, oleate lipid droplets, BODIPY imaging; inhibition, % at 6.5 µM;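 active means lipid droplet intensity inhibited by at least 50%, with more than 500 cells counted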
#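 material = mouse AML12 hepatocyte cell line, fixed after treatment | also added = 100 µM oleic acid challenge | doses = compound at 6.5 µM only | schedule = overnight exposure | technique = Image-based BODIPY and DAPI two-channel analysis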
# STK33 inh: human STK33 kinase inhibition. hit rate 0.073% among 320,000. inhibition, % at 10 µM. purified STK33, MBP phosphorylation, ADP-Glo luminescence;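 active means inhibition at or above 25%, using the most active replicate where run in duplicate; inactive means inhibition below 25%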
# HSV replic up: increases HSV replication in cells; maximum fold increase; hit rate 0.005% among 220,000; HSV replication augmentation in cells, fold increase; AID 1956; in the data active means maximum fold increase above about 1.5; tested in PC3 cells
# GSK3beta inhib: human GSK3beta kinase inhibition | activity score (negative = inhibition), % at 10 µM | hit rate 0.038% among 300,000 | GST-GSK3beta kinase, ADP-Glo luminescence, 60 min; active compounds read low;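 active means more than half of replicate wells score below -50%, meaning over 50% inhibition versus plate controls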;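 further: 0% = median DMSO wells and -100% = median GW8510 positive control wells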
#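 Assay system: GST-tagged human GSK3beta kinase, cell-free; Input: 1.6 ng GSK3beta; Medium: Tris/MgCl2 kinase buffer; Timing: 60 min enzyme reaction, room temperature; Signal: ADP-Glo luminescence quantifying ADP generated by kinase; Evaluation: score relative to plate controls; Benchmarks: DMSO neutral wells and GW8510 at 20 µM as positive.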
# Hep lipid conf: confirmation of inhibitors of hepatic lipid droplet formation; inhibition, % at 5.2 µM; AID 463183; AML12 mouse hepatocytes, BODIPY lipid droplet imaging; droplets induced with 100 µM oleic acid; hit rate 65% among 870; shares compounds with Hep lipid drop;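 active means inhibition of lipid droplet metric at least 50%, with more than 300 cells in each of four replicates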;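 further: plate controls were DMSO with oleic acid for no effect and 5 µM Triacsin-C for full effect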
# AML12 cytotox: AML12 hepatocyte cytotoxicity (counter-screen); shares compounds with Hep lipid drop; z-score at 5 µM; AML12 mouse hepatocytes, DAPI nuclear morphology cytotoxicity imaging; active compounds read high; cells fed 100 µM oleate overnight; hit rate 3% among 870; in the data active means z-score above about 6.3;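 further: compound exposure lasted overnight at 37 °C before fixation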
# AML12 tox ATP: confirmation of cytotoxicity in AML12 mouse hepatocytes | shares compounds with Hep lipid drop | AML12 mouse hepatocyte viability, ATP luminescence; cells loaded with 100 µM oleic acid | cytotoxicity, % at 50 µM | 530 tested, under 10 active | AID 463219;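 active means cytotoxicity above 50% in each of four replicates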;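 further: compound exposure lasted overnight at 37 °C before the ATP read; 0% = DMSO-treated cells and 100% = wells with no cells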
# Numbers without * were called inactive; i = inactive; u = inconclusive; x = not tested or not shown.
SMILES,Rce1 inhib,GSK3 alpha inh,Hep lipid drop,STK33 inh,HSV replic up,GSK3beta inhib,Hep lipid conf,AML12 cytotox,AML12 tox ATP
O=C(COC(=O)/C=C/c1ccc(Cl)cc1Cl)NCC1CCCO1 (stereo unspecified),x,1,x,-1,x,x,x,x,x
Cc1cc(NC(=O)c2cccc3ccccc23)cc(C)c1OCC(=O)N1CCOCC1,i,5,61*,0,i,1,88*,0.28,17
Cc1cc2c(cc1S(=O)(=O)Nc1c(C)cccc1C)n(C)c(=O)c(=O)n2C,i,-3,71*,3,x,3,92*,-0.12,8
CC1=C(C(=O)OCC2CCCO2)C(c2ccc(Cl)c(Cl)c2)NC(=O)N1 (stereo unspecified),i,0,57*,0,i,-2,35,-0.64,x
COc1ccc(C(=O)OC(C)C(=O)NCC2CCCCC2)cc1S(=O)(=O)N1CCOCC1 (stereo unspecified),x,-1,x,-2,x,x,x,x,x
CCC(=O)Nc1c2c(nn1-c1ccc(C)cc1)CS(=O)(=O)C2,i,-2,57*,-2,x,0,35,0.25,x
O=C(Cn1cnc2ccc(Br)cc2c1=O)c1cccs1,i,0,x,-2,i,-1,x,x,x
CCCCN1C(=O)/C(=C/C=C2\Oc3ccccc3N2CC)SC1=S,i,x,69*,x,i,-1,113*,-0.5,14
CCOc1ccc(C(=O)CCC(=O)NCC(=O)OCc2ccccc2)cc1OCC,i,-1,93*,-2,x,-2,73*,-0.48,9
Cc1ccc(Nc2nc(N)c([N+](=O)[O-])c(NCCO)n2)cc1C,i,42,-8,2,i,-11,x,x,x
COc1ccc(N(C(=O)CCl)C(C(=O)NCCc2ccccc2)c2cccs2)cc1Cl (stereo unspecified),i,-2,127*,1,i,3,u,34*,x
COc1ccc(NS(=O)(=O)c2ccc(C)cc2)c([N+](=O)[O-])c1,i,-3,-3,-2,i,2,x,x,x
Cn1c(=O)c2[nH]c(CN(Cc3ccccc3)Cc3ccccc3)nc2n(C)c1=O,i,4,x,-1,x,1,x,x,x
Cc1ccc(-c2cc(C(=O)NC3=NCCS3)c3cc(Br)ccc3n2)o1,i,-2,107*,-1,i,0,4,-0.45,x
COc1ccc(CNc2ncnc3cc(Cl)ccc23)cc1OC,i,x,-8,x,i,1,x,x,x
N/C(=N/O)c1nc(N2CCCC2)nc(N(c2ccccc2)c2ccccc2)n1,i,1,65*,-1,i,-2,107*,-0.9,8
CC(C)C[C@H](NC(=O)OC(C)(C)C)C(=O)N[C@@H](CO)[C@H](O)[C@@H]1C[C@@H]1C(=O)N(C)C,i,-4,-10,-1,x,-2,x,x,x
CCCN1/C(=C2/SC(=S)N(CC)C2=O)C=Cc2ccccc21,i,1,9,-1,i,1,x,x,x
O=C(NCCCN1CCCCC1)c1ccc2c(c1)NC(=O)c1ccccc1S2,i,6,-11,3,x,-4,x,x,x
COc1ccc(CCNC(=O)CN2C(=O)c3cccc4cccc(c34)C2=O)cc1OC,i,x,56*,-1,i,0,92*,-0.014,4

# Screens deposited in PubChem by several laboratories.
